# According to ChEMBL document CHEMBL1131199, “Structure-activity of novel rhodacyanine dyes as antitumor agents” (J Med Chem, 1998):
# Assays:
# [1] = test system: CX-1; assay: In vitro inhibition of growth of human carcinoma CX-1 cell line (clonogenic assay).; format: functional, cell-based
# [2] = Lethal dose when administered intraperitoneally; format: toxicity; conditions: mouse, ip
# [3] = test system: Mus musculus; assay: In vivo ratio of median survival time of drug-treated to control, untreated tumor-bearing mice at a dose of 4 mg/kg for 7 days; format: functional
# [4] = test system: KB; assay: In vitro inhibition of growth of KB cells (cytotoxic assay).; format: functional, cell-based, Homo sapiens
# [5] = test system: Mus musculus; assay: Tumor inhibition (TI) ratio at a dose of 1 mg/kg for 4 day; format: functional
# [6] = Lethal dose when administered intravenously; format: toxicity; conditions: mouse, iv
# [7] = test system: CV-1; assay: Compound was tested in vitro for inhibition of growth of cytotoxic CV-1 cell line; format: functional, cell-based, Homo sapiens; conditions: Chlorocebus aethiops
# [8] = test system: Mus musculus; assay: In vivo ratio of median survival time of drug-treated to control, untreated tumor-bearing mice at a dose of 5 mg/kg for 3 days; format: functional
# [9] = test system: Mus musculus; assay: In vivo ratio of median survival time of drug-treated to control, untreated tumor-bearing mice at a dose of 10 mg/kg for 1 day; format: functional
# [10] = The solubility in 0.9% saline was determined; format: ADME
# [11] = The solubility in water was determined; format: ADME
# [12] = test system: Mus musculus; assay: In vivo ratio of median survival time of drug-treated to control, untreated tumor-bearing mice at a dose of 10 mg/kg for 5 days; format: functional
# [13] = test system: CV-1; assay: The IC50 value for 50%inhibition of cells on clonogenic CV-1 […] cytotoxic cell lines.; format: functional, cell-based; conditions: Chlorocebus aethiops
# Outline: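 CV-1 cytotoxicity assay: cells seeded at 4×10^4 per 20 mm plate at 37 °C in 5% CO2. Next day, cells were exposed to varying compound concentrations for 1 week, stained with crystal violet, and viable cells counted.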
# [14] = test system: Mus musculus; assay: Tumor inhibition (TI) ratio at a dose of 3 mg/kg for 4 day; format: functional
# Outline: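 BDF1 mice (male, inbred, 5-week-old, ~1 week acclimation) implanted sc with 5 × 10^5 CA755 cells; compound given iv in 0.9% saline (0.2 mL/20 g body weight), 3 mg/kg/day × 4. Tumors weighed at day 11; inhibition (%) = (A − B)/A × 100, A and B being mean control and treated tumor weights. Five mice per group; Bartlett's, Dunnett's, Scheffé's tests.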
# [15] = test system: Mus musculus; assay: In vivo ratio of median survival time of drug-treated to control, untreated tumor-bearing mice at a dose of 5 mg/kg for 5 days; format: functional
# [16] = test system: Mus musculus; assay: In vivo ratio of median survival time of drug-treated to control, untreated tumor-bearing mice at a dose of 7 mg/kg for 5 days; format: functional
# Outline: (§1)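 Male Swiss nu/nu mice, about 5 weeks old, acclimated 1 week. LOX melanoma was first grown sc in nude mice, then made into a single-cell suspension with RBCs lysed by ammonium chloride. Each mouse got 2×10^6 LOX cells ip in PBS. From the next day, compound was given ip in 45% hydroxypropyl β-cyclodextrin in water. T/C is median survival of treated over untreated controls, as a percentage. Five mice per group.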
# [17] = test system: Mus musculus; assay: In vivo ratio of median survival time of drug-treated to control, untreated tumor-bearing mice at a dose of 4 mg/kg for 5 days; format: functional; outline: as §1
# [18] = test system: Mus musculus; assay: In vivo ratio of median survival time of drug-treated to control, untreated tumor-bearing mice at a dose of 2 mg/kg for 5 days; format: functional
# [19] = test system: Mus musculus; assay: In vivo ratio of median survival time of drug-treated to control, untreated tumor-bearing mice at a dose of 5 mg/kg for 4 day; format: functional
Structure (SMILES),"IC50 ([1]; Homo sapiens, CX-1)",LD50 [2],"IC50 ([4]; Homo sapiens, KB)",LD50 [6],other results
CC(=O)[O-].CCn1c(=O)/c(=C2\Sc3ccccc3N2C)s/c1=C\c1sc2ccccc2[n+]1CC,60 nM,30 mg/kg,60 nM,5 mg/kg,T/C [3]: 163%; TI [5]: 59.4%; IC50 [7]: 1400 nM
CCN1CCS/C1=C\C=c1/s/c(=C\c2sc3c4ccccc4ccc3[n+]2C)n(CC)c1=O,30 nM,,490 nM,,
CCn1c(=O)/c(=C/C=C2/N(C)c3ccccc3C2(C)C)s/c1=C\c1oc2c3ccccc3ccc2[n+]1CC.Cc1ccc(S(=O)(=O)[O-])cc1,10 nM,,270 nM,,T/C [8]: 94%
CC(=O)[O-].CCN1C(C)=CS/C1=C\C=c1/s/c(=C\c2sc3ccccc3[n+]2CC)n(CC)c1=O,60 nM,,250 nM,,T/C [9]: 138%
CCn1c(=O)/c(=C2\Sc3ccccc3N2C)s/c1=C\c1cccc[n+]1CC.[I-],,,,,IC50 ([1]; cx-1): 800 nM; IC50 ([4]; kb): 46800 nM; solubility [10]: < 100 µg/mL; solubility [11]: 200 µg/mL
CCN1/C(=C/C=c2\s/c(=C\c3sc4ccc5ccccc5c4[n+]3CC)n(CC)c2=O)Sc2ccc3ccccc3c21.Cc1ccc(S(=O)(=O)[O-])cc1,40 nM,,210 nM,,T/C [12]: 126%
CCN1CCS/C1=C\C=c1/s/c(=C\c2sc3c4ccccc4ccc3[n+]2CCO)n(CC)c1=O,390 nM,,,,
CC(=O)[O-].CCn1c(=O)/c(=C2\Sc3ccccc3N2C)s/c1=C\c1cccc[n+]1CC,,50 mg/kg,,20 mg/kg,IC50 [13]: 63200 nM; TI [14]: 76.5%; IC50 ([1]; cx-1): 1100 nM; IC50 ([4]; kb): 860 nM; solubility [10]: > 5000 µg/mL; solubility [11]: > 5000 µg/mL; T/C [15]: >310%
CCn1c(=O)/c(=C2\Sc3ccc4ccccc4c3N2C)s/c1=C\c1sc2c3ccccc3ccc2[n+]1CC.[Cl-],50 nM,,340 nM,,T/C [16]: 112%
CCCC[n+]1c(/C=c2\s/c(=C\C=C3/SCCN3CC)c(=O)n2CC)sc2c3ccccc3ccc21,30 nM,,460 nM,,
CC(=O)[O-].CCn1c(=O)/c(=C2\Sc3ccccc3N2C)s/c1=C\c1oc2ccccc2[n+]1CC,180 nM,10 mg/kg,1130 nM,> 10 mg/kg,IC50 [7]: 14700 nM; T/C [15]: 140%
CC(=O)[O-].CCn1c(=O)/c(=C2\Sc3ccccc3N2C)s/c1=C\c1scc(C)[n+]1CC,110 nM,30 mg/kg,950 nM,20 mg/kg,T/C [17]: >173%; IC50 [7]: 23600 nM
CC(=O)[O-].CCn1c(=O)/c(=C2\Sc3ccccc3N2C)s/c1=C\C1=[N+](CC)CCS1,1040 nM,40 mg/kg,6220 nM,15 mg/kg,T/C [18]: 133%; IC50 [7]: 13200 nM
CCn1c(=O)/c(=C2\Sc3ccccc3N2C)s/c1=C\c1cccc[n+]1CC.[Cl-],,50 mg/kg,,20 mg/kg,T/C [19]: >344%; TI [14]: 75.5%; IC50 ([4]; kb): 810 nM; solubility [10]: > 5000 µg/mL; solubility [11]: > 5000 µg/mL
CCn1c(=O)/c(=C2\Oc3ccccc3N2C)s/c1=C\c1cccc[n+]1CC,> 2400 nM,,3730 nM,,
CC(=O)[O-].CCn1c(=O)/c(=C2\Sc3ccc4ccccc4c3N2C)s/c1=C\c1oc2c3ccccc3ccc2[n+]1CC,680 nM,,80 nM,,T/C [18]: 120%
CC(=O)[O-].CCn1c(=O)/c(=C2\SCCN2C)s/c1=C\c1sc2ccc3ccccc3c2[n+]1CC,160 nM,,250 nM,,T/C [17]: 106%
CC(=O)[O-].CCn1c(=O)/c(=C2\Sc3ccccc3N2C)s/c1=C\c1ccc2ccccc2[n+]1CC,280 nM,30 mg/kg,280 nM,10 mg/kg,T/C [18]: 124%; IC50 [7]: 8700 nM
CCN1CCS/C1=C\C=c1/s/c(=C\c2sc3c4ccccc4ccc3[n+]2CCC(=O)O)n(CC)c1=O,> 1500 nM,,> 15000 nM,,
CCN1C=CC=C/C1=C\C=c1/s/c(=C\c2sc3ccc4ccccc4c3[n+]2CC)n(CC)c1=O.[Cl-],80 nM,,770 nM,,T/C [17]: 122%
CC(=O)[O-].CCn1c(=O)/c(=C2\Sc3ccccc3N2C)s/c1=C\C1CCC[n+]2c1sc1ccccc12 (stereo unspecified),230 nM,30 mg/kg,230 nM,3 mg/kg,T/C [17]: >208%; IC50 [7]: 2900 nM
CCN1CCS/C1=C\C=c1/s/c(=C\c2sc3c4ccccc4ccc3[n+]2CC)n(CC)c1=O,20 nM,,320 nM,,
CCn1c(=O)/c(=C/C=C2\Sc3ccc4ccccc4c3N2C)s/c1=C\c1scc(C)[n+]1CC,> 1800 nM,,2000 nM,,
CCn1c(=O)/c(=C2\C=CC=CN2C)s/c1=C\c1sc2ccccc2[n+]1CC,1760 nM,,2170 nM,,
CC(=O)[O-].CCN1/C(=C/C=c2\s/c(=C\C3=[N+](CC)CCS3)n(CC)c2=O)C=Cc2ccccc21,160 nM,,910 nM,,T/C [12]: 143%
